The results in this text go back to ChEMBL document CHEMBL1144709, “Cycloartane-type triterpenoids from the resinous exudates of Commiphora opobalsamum” (J Nat Prod, 2008).

Structures are written as SMILES.

The test system of one assay is PC-3. Kind of assay: Cytotoxicity against human PC3 cells by MTT assay. The assay is classed as functional, cell-based. An outline of the steps:
(§1)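 Cells in 96-well plates exposed to test compounds for 48 h. MTT (5 mg/mL in PBS) then added and plates held 2 h at 37 °C under 5% CO2. Absorbance read at 570 nm and IC50 values reported.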
(Formazan colour is commonly taken as a measure of viable cells.)

A further assay deals with DU-145. Kind of assay: Cytotoxicity against human DU145 cells by MTT assay. The assay is classed as functional, cell-based. In short, it runs like this:
as §1

A word on the IC50: it is the concentration needed to halve the response being measured. Take `C[C@H](C/C=C/C(C)(C)O)[C@H]1CC[C@@]2(C)[C@@H]3CC[C@H]4C(C)(C)[C@@H](O)[C@H](O)[C@H](O)[C@@]45C[C@@]35CC[C@]12C`: the IC50 in the assay on PC-3 was determined as 10.3 µM; in the assay with DU-145, 34.7 µM.
On to `CC(C)=CCC[C@@H](C)[C@H]1CC[C@@]2(C)[C@@H]3CC[C@H]4C(C)(C)[C@@H](O)C[C@H](O)[C@@]45C[C@@]35CC[C@]12C`, for which the IC50 in the assay with PC-3 and in the assay with DU-145 was greater than 50 µM throughout.
On to `CC(C)=CCC[C@@H](C)[C@H]1CC[C@@]2(C)[C@@H]3CC[C@H]4C(C)(C)[C@@H](OC(=O)CC(C)C)[C@H](O)[C@H](O)[C@@]45C[C@@]35CC[C@]12C`, for which the 50% inhibitory concentration (IC50) in the assay on PC-3 was 28.4 µM; in the assay on DU-145 it was greater than 50 µM.
In the case of `CC(=O)O[C@H]1[C@H](O)[C@H](O)[C@]23C[C@]24CC[C@]2(C)[C@@H]([C@H](C)CCC=C(C)C)CC[C@@]2(C)[C@@H]4CC[C@H]3C1(C)C`, the IC50 in the assay with PC-3 is 15.4 µM; in the assay on DU-145 it was 20.7 µM.
Regarding `CC(C)=CCC[C@@H](C)[C@H]1CC[C@@]2(C)[C@@H]3CC[C@H]4C(C)(C)[C@H](O)[C@H](O)[C@H](O)[C@@]45C[C@@]35CC[C@]12C`, the IC50 in the assay on PC-3 and with DU-145 was greater than 50 µM throughout.
As to `CC(=O)O[C@H]1[C@@H](O)[C@H](O)C(C)(C)[C@@H]2CC[C@@H]3[C@]4(CC[C@]5(C)[C@@H]([C@H](C)CCC=C(C)C)CC[C@@]35C)C[C@]124`, the IC50 was 13.4 µM in the assay with PC-3 and greater than 50 µM in the assay on DU-145.
For `CC(C)=CCC[C@@H](C)[C@H]1CC[C@@]2(C)[C@@H]3CC[C@H]4C(C)(C)[C@@H](O)[C@H](O)[C@H](O)[C@@]45C[C@@]35CC[C@]12C`, in that order: 10.1 µM and 37.2 µM.
